An excerpt weighted towards active compounds, which were near 0.6% of everything screened.
PolyA inhibitor = inhibitors of polyadenylation in S. cerevisiae; S. cerevisiae SKY197-pL101 polyadenylation reporter, beta-gal luminescence; efflux-impaired pdr1/pdr3 knockout yeast; score 100 = 6 SD above DMSO; AID 1875; 300,000 tested, 0.02% active; activity score, % at 12 µM;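 active = lowest replicate activity score at least 50, where 100 means six control SD above control mean; inconclusive = lowest score under 50 but half or more replicates reach 50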;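 also: yeast exposed to compound for 9 h at 30 °C; higher score means more reporter readthrough which indicates perturbed polyadenylation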
GSK3 alpha inh = inhibitors of human GSK-3 alpha kinase; ADP-Glo luminescence, 60 min; inhibition, % at 10 µM; 320,000 tested, 0.1% active;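 active = more than half of replicates show inhibition above 20%; inconclusive = some but at most half of replicates above 20% inhibition; inactive = no replicate shows inhibition above 20%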;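 also: GST-tagged GSK-3 alpha with peptide substrate and 25 µM ATP; 0% = DMSO neutral wells and 100% = GW8510 positive control wells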
Efflux pump mplx = blocks antifungal efflux pumps in multiplex yeast assay. 330,000 tested, 0.44% active. inhibition, % at 10 µM. S. cerevisiae Candida pump triplex, Nile Red efflux;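 active = plate passing quality check with inhibition over a set limit, or well fluorescence over plate mean plus 4 SD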;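 also: Nile Red retained in pooled yeast measured as flow cytometry median fluorescence; 0% = buffer negative control and 100% = Enniatin B positive control; higher means more Nile Red kept so more efflux inhibition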
STK33 kinase inh = inhibitors of human STK33 kinase | inhibition, % at 10 µM | purified STK33, MBP phosphorylation, ADP-Glo luminescence | 320,000 tested, 0.073% active | AID 2661;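 active = inhibition at or above 25%, using the most active replicate where run in duplicate; inactive = inhibition below 25%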
GSK3B inh = human GSK3beta kinase inhibition; P49841; GST-GSK3beta kinase, ADP-Glo luminescence, 60 min; active compounds read low; activity score (negative = inhibition), % at 10 µM; 300,000 tested, 0.038% active; AID 2097;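 active = more than half of replicate wells score below -50%, meaning over 50% inhibition versus plate controls; inconclusive = some replicates but at most half score below -50%; inactive = no replicate scores below -50%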;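 also: 0% = median DMSO wells and -100% = median GW8510 positive control wells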
Target sequence (P49841 whole entry, looked up): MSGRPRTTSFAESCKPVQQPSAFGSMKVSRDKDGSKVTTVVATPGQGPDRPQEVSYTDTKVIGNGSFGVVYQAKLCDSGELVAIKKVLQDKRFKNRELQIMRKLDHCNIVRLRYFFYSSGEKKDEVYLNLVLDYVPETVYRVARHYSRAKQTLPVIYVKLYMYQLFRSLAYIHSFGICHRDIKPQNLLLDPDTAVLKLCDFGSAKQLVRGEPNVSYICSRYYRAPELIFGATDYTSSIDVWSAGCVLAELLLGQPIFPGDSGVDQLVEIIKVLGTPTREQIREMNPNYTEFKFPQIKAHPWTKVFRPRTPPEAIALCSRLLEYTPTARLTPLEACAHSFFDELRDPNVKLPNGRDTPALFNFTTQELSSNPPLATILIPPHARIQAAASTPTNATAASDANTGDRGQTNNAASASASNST
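Test system: GST-tagged human GSK3beta kinase, cell-free; evaluation: activity score scaled between in-plate DMSO and GW8510 controls; measured by: ADP-Glo luminescence; incubation: 60 min reaction, RT; benchmarks: DMSO and 20 µM GW8510; reagent: peptide substrate plus 25 µM ATP (final); medium: Tris/MgCl2 kinase buffer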
Cmpd fluor yeast = compound fluorescence in yeast efflux pump counter-screen. shares compounds with Efflux pump mplx. S. cerevisiae AD/pABC3, flow cytometry. fluorescence ratio to DMSO, % at 10 µM. 1,700 tested, 4% active;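 active = fluorescence ratio to DMSO above its plate's cutoff, the plate mean ratio plus 5 SD, cut at about 210% in these data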;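 also: unstained yeast with no Nile Red so the signal is compound autofluorescence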
CaMdr1 efflux inh = blocks the Candida albicans Mdr1 efflux pump in yeast | S. cerevisiae AD/CaMDR1, Nile Red efflux, flow cytometry | inhibition, % at 10 µM | 1,700 tested, 1% active | shares compounds with Efflux pump mplx; in the data active = inhibition above about 26%;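 also: 0% = DMSO vehicle and 100% = reference inhibitor; higher means more Nile Red retained so more efflux inhibition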
Cdr2 pump inh = blocks the Candida albicans Cdr2 efflux pump in yeast; shares compounds with Efflux pump mplx; Nile Red retention ratio vs DMSO, % at 10 µM; S. cerevisiae AD/CaCDR2, Nile Red retention, flow cytometry; AID 588520; 1,700 tested, 4% active; in the data active = Nile Red retention ratio vs DMSO above about 190%;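 also: higher ratio means more blocking of Cdr2 efflux of the dye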
Cdr1 pump inh = inhibitors of Candida albicans Cdr1 efflux pump; shares compounds with Efflux pump mplx; S. cerevisiae AD/CaCDR1, Nile Red efflux, flow cytometry; inhibition, % at 10 µM; 1,700 tested, 1% active; AID 588522;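 active = inhibition above the screen-wide mean plus twice its standard deviation, cut at about 32% in these data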
* marks the source's active call; other numbers are inactive results; ? = inconclusive; nt = not tested or not shown.

SMILES | PolyA inhibitor | GSK3 alpha inh | Efflux pump mplx | STK33 kinase inh | GSK3B inh | Cmpd fluor yeast | CaMdr1 efflux inh | Cdr2 pump inh | Cdr1 pump inh
COc1ccc(S(=O)(=O)Nc2ccc(O)c(Sc3ncn[nH]3)c2)cc1 | -5.5 | 0.8 | -0.1 | 0.6 | 3.7 | 81.2 | -0.2 | 95.4 | -0.3
CN(C)/C=C1\C(=O)Nc2ccccc21 | 13.8 | 1.2 | 0.1 | -0.8 | 1.5 | nt | nt | nt | nt
O=c1oc2ccccc2c2c1C(c1ccc(Cl)cc1)Nc1ccc3ccccc3c1-2 (stereo not drawn) | -9.2 | 2.1 | 1.0* | -3.0 | 2.3 | 103.4 | -0.2 | 114.4 | 0.5
CC(=O)Nc1ccc(C(=O)OCCCOC(=O)c2ccc(NC(C)=O)cc2)cc1 | 0.7 | -0.6 | 0.2 | -0.8 | 1.9 | nt | nt | nt | nt
N#Cc1cc([N+](=O)[O-])ccc1NCCc1ccccn1 | 2.2 | 0.0 | 3.5* | 1.4 | -1.9 | 116.4 | 0.1 | 120.5 | -0.1
CC(C)NC(=O)COC(=O)CNC(=O)c1cc(Cl)cc([N+](=O)[O-])c1 | 2.0 | 3.2 | 0.0 | -1.5 | -1.2 | nt | nt | nt | nt
C[C@H]1CN([C@@H](C)CO)C(=O)c2cccc(NC(=O)Nc3ccc(C(F)(F)F)cc3)c2O[C@@H]1CN(C)C(=O)Nc1ccc(F)cc1 | nt | -2.5 | -0.1 | -0.6 | nt | 109.9 | 0.0 | 97.2 | 0.0
Cc1ccc(NC(=O)COc2ccc(N(C)S(=O)(=O)c3ccc(F)cc3)cc2)cc1 | nt | 18.4 | 0.8* | 0.7 | nt | 86.5 | 0.1 | 103.8 | -0.4
CCOc1ccc(/C=c2\sc3nc(-c4ccco4)nn3c2=O)cc1OCC | nt | -2.3 | 0.2 | -1.8 | 1.5 | 115.5 | 0.1 | 102.9 | 0.2
CN=C1S/C(=C\c2cccc(Cl)c2Cl)C(=O)N1C | 9.7 | 4.4 | -0.1 | -0.4 | -2.3 | nt | nt | nt | nt
CCCCOc1ccc(C2/C(=C(/O)c3ccc4c(c3)CC(C)O4)C(=O)C(=O)N2CCCN2CCOCC2)cc1OC (stereo not drawn) | 9.2 | -0.7 | -0.3 | -0.7 | 1.5 | nt | nt | nt | nt
CC(C)(C)c1cc(C(c2cccnc2)N2CCN(CCO)CC2)cc(C(C)(C)C)c1O (stereo not drawn) | -70.1 | 3.9 | 0.4* | 0.9 | 4.2 | 90.1 | 0.1 | 87.3 | 0.3
O=C1COc2ccc(S(=O)(=O)N3CCC(C(=O)NCc4ccccc4)CC3)cc2N1 | -8.9 | -2.0 | -0.1 | -0.8 | 3.0 | nt | nt | nt | nt
CCOC(=O)c1sc(Nc2cccc(C)c2C)nc1C | 11.7 | -0.6 | -0.5 | -1.0 | 29.4 | nt | nt | nt | nt
Nc1c(N(CCC2=CCCCC2)C(=O)CCCOc2ccccc2)c(=O)[nH]c(=O)n1Cc1ccccc1 | 12.9 | 0.3 | -0.1 | -0.2 | -0.2 | nt | nt | nt | nt
COC(=O)C1=C(N)Oc2cc(C)n(CCN3CCOCC3)c(=O)c2C1c1cccnc1 (stereo not drawn) | 9.4 | 1.5 | -0.2 | -2.0 | -5.7 | nt | nt | nt | nt
O=C(CSc1ncccc1C(=O)O)NC12CC3CC(CC(C3)C1)C2 | 15.7 | -3.0 | 0.5* | -2.5 | 1.5 | 104.5 | -0.2 | 104.2 | 0.1
CCOc1cc(CN2CCN(Cc3ccc(C)o3)C(CCO)C2)ccc1OC (stereo not drawn) | 3.2 | 0.4 | 0.1 | -0.3 | 3.9 | nt | nt | nt | nt
Cc1cnc(NC(=O)C2C(=O)c3ccccc3S(=O)(=O)N2C)s1 (stereo not drawn) | nt | nt | 0.7 | nt | nt | nt | nt | nt | nt
CC(Oc1ccccc1Cl)C(=O)Nc1ccc(S(=O)(=O)Nc2nccs2)cc1 (stereo not drawn) | -22.8 | nt | 0.0 | nt | 5.6 | nt | nt | nt | nt
O=C(NCC1CCCO1)C1CCCN(S(=O)(=O)c2cccc(C(F)(F)F)c2)C1 (stereo not drawn) | 11.7 | 2.7 | 1.3* | 3.6 | nt | 96.1 | 0.0 | 101.7 | -0.1
O=C1CC(c2ccc(O)c(O)c2)Oc2c1ccc(O)c2O (stereo not drawn) | nt | 8.5 | -0.2 | 4.9 | nt | nt | nt | nt | nt
O=c1c2ccccc2[nH]c(=S)n1CCN1CCc2ccccc2C1 | ? | -2.4 | 0.8* | -2.5 | -2.4 | 99.0 | -0.3 | 107.2 | 0.0
O=C(Nc1nnc(-c2ccc(F)cc2)s1)Nc1ccccc1F | 6.5 | -4.5 | 0.8* | -2.8 | 1.2 | 101.8 | 0.1 | 107.8 | -0.1
Cc1sc2ncnc(SC(C)C(=O)N3c4ccccc4Sc4ccccc43)c2c1C (stereo not drawn) | -10.4 | 1.0 | 15.2* | -0.1 | -2.4 | 103.0 | -0.5 | 83.1 | -0.1
SMILES | PolyA inhibitor | GSK3 alpha inh | Efflux pump mplx | STK33 kinase inh | GSK3B inh | Cmpd fluor yeast | CaMdr1 efflux inh | Cdr2 pump inh | Cdr1 pump inh
O=C(CC1C[C@H](C(=O)N2CCOCC2)[C@@]2(CCC3CCCC3)c3[nH]c4ccccc4c3CCN2C1=O)NCC12CC3CC(CC(C3)C1)C2 (stereo partly drawn) | nt | -1.2 | 1.2* | -0.6 | nt | 108.6 | 0.3 | 122.6 | 0.2
CCOc1ccccc1/C=C(/C#N)C(N)=O | -0.2 | 1.4 | 0.1 | 1.7 | 1.3 | nt | nt | nt | nt
CC(C)(C)n1nnnc1C(c1cccnc1)N1CCN(c2cccc(C(F)(F)F)c2)CC1 (stereo not drawn) | 19.5 | -0.5 | 0.0 | 0.4 | -0.7 | nt | nt | nt | nt
COc1ccc(N(CC(=O)N2CCN(c3cc(C)ccc3C)CC2)S(=O)(=O)c2c(C)noc2C)cc1 | -1.1 | 0.1 | -0.1 | -0.1 | 2.4 | nt | nt | nt | nt
C[C@H](CO)N1C[C@H](C)[C@@H](CN(C)C(=O)Nc2ccc(C(F)(F)F)cc2)Oc2c(NC(=O)Nc3ccc(C(F)(F)F)cc3)cccc2C1=O | nt | -4.3 | 0.0 | -1.2 | nt | nt | nt | nt | nt
COc1ccccc1C(=O)COC(=O)c1ccccc1OCC(=O)Nc1ccc(SC(F)F)cc1 | 3.8 | 0.5 | 11.1* | -1.0 | 2.2 | 103.1 | 0.1 | 107.2 | 0.0
CCn1ncc(/C=C/C(=O)c2ccccc2)c1C | -31.8 | -0.1 | 11.1* | 7.2 | 2.0 | 106.2 | 0.0 | 91.4 | -0.1
O=C(c1sc2cc(F)ccc2c1Cl)N1CCN(c2ccccc2)CC1 | -10.1 | 0.0 | 0.1 | 0.0 | -1.0 | nt | nt | nt | nt
CCC1=C(c2cc(OC)c(OC)c(OC)c2)C2(CCCC2)C(=O)O1 | 15.2 | 2.0 | 0.8* | 2.2 | 2.6 | 113.5 | -0.2 | 108.3 | 0.1
COc1ccccc1N=Nc1c(O)[nH]c2ccc(Br)cc12 | 29.9 | 0.6 | 0.4* | -1.0 | 4.7 | 106.7 | -0.1 | 116.2 | 0.1
CSc1cc(N2CCOCC2)nc(-c2ccccc2Cl)n1 | -17.1 | 5.8 | 0.6 | -2.5 | -6.0 | 90.7 | -0.1 | 102.9 | 0.0
O=C(C[C@H]1C/C=C\CC[C@@H](Cc2ccc(F)cc2)C(=O)O[C@H](c2ccccc2)CNC1=O)N[C@H](CO)Cc1ccccc1 | nt | 0.4 | 0.5 | 0.0 | nt | nt | nt | nt | nt
CCCCn1c(N)c(N(CCC(C)C)C(=O)COC(=O)/C=C/c2ccc(F)cc2)c(=O)[nH]c1=O | nt | -1.8 | 0.0 | -0.2 | nt | nt | nt | nt | nt
O=C(Nc1ccc(C2=NCCN2)cc1)c1ccc(C(=O)Nc2ccc(C3=NCCN3)cc2)c([N+](=O)[O-])c1 | -65.2 | 0.1 | 1.1* | 0.0 | -3.2 | 95.0 | -0.1 | 89.3 | -0.2
